Converted amounts (≈) assume the structure as drawn.
Each compound was assayed on Staphylococcus aureus (assay: Antibacterial activity against methicillin-resistant Staphylococcus aureus EMRSA-15 after 20 hrs by broth microdilution method). Conditions: EMRSA-15, 20 h.
Assay type: functional
How it was run: (§1)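 Broth microdilution per CLSI guidelines in Mueller Hinton Broth. Growth read as optical density at 600 nm after 20 h. MIC taken as the lowest concentration giving OD600 below 0.10. Run in triplicate.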

SMILES | MIC
CC1(C)S[C@@H]2[C@H](NC(=O)[C@H](N)c3ccc(O)cc3)C(=O)N2[C@H]1C(=O)O [AMOXICILLIN] | 128 µg/mL (≈ 350 µM)
O=[N+]([O-])c1ccc(C2=NOC(c3ccc(-c4ccccn4)cc3)C2)o1 (stereo not given) | > 128 µg/mL
O=[N+]([O-])c1ccc(C2=NOC(c3ccc(N4CCN(Cc5ccncc5)CC4)cc3)C2)o1 (stereo not given) | > 128 µg/mL
O=[N+]([O-])c1ccc(C2=NOC(c3ccc(N4CCN(Cc5ccc(F)nc5)CC4)cc3)C2)o1 (stereo not given) | 128 µg/mL (≈ 284 µM)
O=[N+]([O-])c1ccc(C2=NOC(c3ccc(-c4ccncc4)cc3)C2)o1 (stereo not given) | 128 µg/mL (≈ 382 µM)
COc1ccc(CN2CCN(c3ccc(C4CC(c5ccc([N+](=O)[O-])o5)=NO4)cc3)CC2)cn1 (stereo not given) | 128 µg/mL (≈ 276 µM)

These compounds were tested on Staphylococcus aureus (assay: Antibacterial activity against Staphylococcus aureus NCTC 6571 after 20 hrs by broth microdilution method). Conditions: NCTC 6571, 20 h.
Assay type: functional
How it was run: (§2)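 Broth microdilution per CLSI guidelines in Mueller Hinton Broth. Growth was read as optical density at 600 nm after 20 hours. The MIC was taken as the lowest drug concentration at which OD600 stayed below 0.10. Run in triplicate.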

SMILES | MIC
CC1(C)S[C@@H]2[C@H](NC(=O)[C@H](N)c3ccc(O)cc3)C(=O)N2[C@H]1C(=O)O [AMOXICILLIN] | 0.25 µg/mL (≈ 0.684 µM)

The compounds below were run on Klebsiella pneumoniae (assay: Antibacterial activity against Klebsiella pneumoniae NCTC 13368 after 20 hrs by broth micro dilution method). Conditions: NCTC 13368, 20 h.
Assay type: functional
How it was run: as §2

SMILES | MIC
O=[N+]([O-])c1ccc(C2=NOC(c3ccc(N4CCN(Cc5ccncc5)CC4)cc3)C2)o1 (stereo not given) | > 128 µg/mL
O=[N+]([O-])c1ccc(C2=NOC(c3ccc(N4CCN(Cc5ccc(F)nc5)CC4)cc3)C2)o1 (stereo not given) | > 128 µg/mL
COc1ccc(CN2CCN(c3ccc(C4CC(c5ccc([N+](=O)[O-])o5)=NO4)cc3)CC2)cn1 (stereo not given) | > 128 µg/mL

Each compound was assayed on Pseudomonas aeruginosa (assay: Antibacterial activity against Pseudomonas aeruginosa NCTC 13437 after 20 hrs by broth micro dilution method). Conditions: NCTC 13437, 20 h.
Assay type: functional
How it was run: as §2

SMILES | MIC
O=[N+]([O-])c1ccc(C2=NOC(c3ccc(N4CCN(Cc5ccncc5)CC4)cc3)C2)o1 (stereo not given) | > 128 µg/mL
O=[N+]([O-])c1ccc(C2=NOC(c3ccc(N4CCN(Cc5ccc(F)nc5)CC4)cc3)C2)o1 (stereo not given) | > 128 µg/mL
COc1ccc(CN2CCN(c3ccc(C4CC(c5ccc([N+](=O)[O-])o5)=NO4)cc3)CC2)cn1 (stereo not given) | > 128 µg/mL

What follows are compounds tested on Staphylococcus aureus (assay: Antibacterial activity against Staphylococcus aureus NCTC 8325 after 20 hrs by broth microdilution method). Conditions: NCTC 8325, 20 h.
Assay type: functional
How it was run: as §2

SMILES | MIC
CC1(C)S[C@@H]2[C@H](NC(=O)[C@H](N)c3ccc(O)cc3)C(=O)N2[C@H]1C(=O)O [AMOXICILLIN] | 0.25 to 0.5 µg/mL (≈ 0.684 to 1.37 µM)

Each compound was assayed on Klebsiella pneumoniae (assay: Antibacterial activity against Klebsiella pneumoniae M6 after 20 hrs by broth micro dilution method). Conditions: M6, 20 h.
Assay type: functional
How it was run: as §2

SMILES | MIC
O=[N+]([O-])c1ccc(C2=NOC(c3ccc(N4CCN(Cc5ccncc5)CC4)cc3)C2)o1 (stereo not given) | > 128 µg/mL
O=[N+]([O-])c1ccc(C2=NOC(c3ccc(N4CCN(Cc5ccc(F)nc5)CC4)cc3)C2)o1 (stereo not given) | > 128 µg/mL
COc1ccc(CN2CCN(c3ccc(C4CC(c5ccc([N+](=O)[O-])o5)=NO4)cc3)CC2)cn1 (stereo not given) | > 128 µg/mL

Each compound was assayed on HeLa (assay: Cytotoxicity against human HeLa cells assessed as reduction in cell viability after 96 hrs by MTT assay). Conditions: not given.
Assay type: cell-based
How it was run: (§3)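 HeLa cells were kept in DMEM with 10% FBS, 2 mM L-glutamine, non-essential amino acids and penicillin-streptomycin at 37 °C, 5% CO2. 10,000 cells per well were plated and left 24 h. Compound was then added in triplicate for 96 h continuous exposure. MTT read-out was absorbance at 570 nm. IC50 came from dose-response analysis.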

SMILES | IC50
O=[N+]([O-])c1ccc(C2=NOC(c3ccc(-c4ccccn4)cc3)C2)o1 (stereo not given) | > 50 µM
O=[N+]([O-])c1ccc(C2=NOC(c3ccc(N4CCN(Cc5ccncc5)CC4)cc3)C2)o1 (stereo not given) | > 50 µM
COc1cccc2c1C(=O)c1c(O)c3c(c(O)c1C2=O)C[C@@](O)(C(=O)CO)C[C@@H]3O[C@H]1C[C@H](N)[C@H](O)[C@H](C)O1 [DOXORUBICIN] | 0.071 µM
O=[N+]([O-])c1ccc(C2=NOC(c3ccc(N4CCN(Cc5ccc(F)nc5)CC4)cc3)C2)o1 (stereo not given) | > 50 µM
O=[N+]([O-])c1ccc(C2=NOC(c3ccc(-c4ccncc4)cc3)C2)o1 (stereo not given) | > 50 µM
COc1ccc(CN2CCN(c3ccc(C4CC(c5ccc([N+](=O)[O-])o5)=NO4)cc3)CC2)cn1 (stereo not given) | > 50 µM

What follows are compounds tested on Acinetobacter baumannii (assay: Antibacterial activity against Acinetobacter baumannii ATCC 17978 after 20 hrs by broth micro dilution method). Conditions: ATCC 17978, 20 h.
Assay type: functional
How it was run: as §2

SMILES | MIC
O=[N+]([O-])c1ccc(C2=NOC(c3ccc(N4CCN(Cc5ccncc5)CC4)cc3)C2)o1 (stereo not given) | > 128 µg/mL
O=[N+]([O-])c1ccc(C2=NOC(c3ccc(N4CCN(Cc5ccc(F)nc5)CC4)cc3)C2)o1 (stereo not given) | > 128 µg/mL
COc1ccc(CN2CCN(c3ccc(C4CC(c5ccc([N+](=O)[O-])o5)=NO4)cc3)CC2)cn1 (stereo not given) | > 128 µg/mL

What follows are compounds tested on Staphylococcus aureus (assay: Antibacterial activity against methicillin-resistant Staphylococcus aureus EMRSA-16 after 20 hrs by broth microdilution method). Conditions: EMRSA-16, 20 h.
Assay type: functional
How it was run: as §1

SMILES | MIC
CC1(C)S[C@@H]2[C@H](NC(=O)[C@H](N)c3ccc(O)cc3)C(=O)N2[C@H]1C(=O)O [AMOXICILLIN] | > 128 µg/mL
O=[N+]([O-])c1ccc(C2=NOC(c3ccc(-c4ccccn4)cc3)C2)o1 (stereo not given) | > 128 µg/mL
O=[N+]([O-])c1ccc(C2=NOC(c3ccc(N4CCN(Cc5ccncc5)CC4)cc3)C2)o1 (stereo not given) | 128 µg/mL (≈ 295 µM)
O=[N+]([O-])c1ccc(C2=NOC(c3ccc(N4CCN(Cc5ccc(F)nc5)CC4)cc3)C2)o1 (stereo not given) | 16 µg/mL (≈ 35.4 µM)
O=[N+]([O-])c1ccc(C2=NOC(c3ccc(-c4ccncc4)cc3)C2)o1 (stereo not given) | 64 µg/mL (≈ 191 µM)
COc1ccc(CN2CCN(c3ccc(C4CC(c5ccc([N+](=O)[O-])o5)=NO4)cc3)CC2)cn1 (stereo not given) | 32 µg/mL (≈ 69 µM)

These compounds were tested on Staphylococcus aureus (assay: Antibacterial activity against Staphylococcus aureus isolate 13142 after 20 hrs by broth microdilution method). Conditions: isolate 13142, 20 h.
Assay type: functional
How it was run: as §2

SMILES | MIC
CC1(C)S[C@@H]2[C@H](NC(=O)[C@H](N)c3ccc(O)cc3)C(=O)N2[C@H]1C(=O)O [AMOXICILLIN] | 0.25 µg/mL (≈ 0.684 µM)

What follows are compounds tested on Staphylococcus aureus (assay: Antibacterial activity against methicillin-resistant Staphylococcus aureus NCTC 12493 after 20 hrs by broth microdilution method). Conditions: NCTC 12493, 20 h.
Assay type: functional
How it was run: as §1

SMILES | MIC
CC1(C)S[C@@H]2[C@H](NC(=O)[C@H](N)c3ccc(O)cc3)C(=O)N2[C@H]1C(=O)O [AMOXICILLIN] | > 128 µg/mL

What follows are compounds tested on Pseudomonas aeruginosa (assay: Antibacterial activity against Pseudomonas aeruginosa PAO1 after 20 hrs by broth micro dilution method). Conditions: PAO1, 20 h.
Assay type: functional
How it was run: as §2

SMILES | MIC
O=[N+]([O-])c1ccc(C2=NOC(c3ccc(N4CCN(Cc5ccncc5)CC4)cc3)C2)o1 (stereo not given) | > 128 µg/mL
O=[N+]([O-])c1ccc(C2=NOC(c3ccc(N4CCN(Cc5ccc(F)nc5)CC4)cc3)C2)o1 (stereo not given) | > 128 µg/mL
COc1ccc(CN2CCN(c3ccc(C4CC(c5ccc([N+](=O)[O-])o5)=NO4)cc3)CC2)cn1 (stereo not given) | > 128 µg/mL

What follows are compounds tested on Acinetobacter baumannii (assay: Antibacterial activity against Acinetobacter baumannii ATCC BAA-1710 after 20 hrs by broth micro dilution method). Conditions: ATCC BAA-1710, 20 h.
Assay type: functional
How it was run: as §2

SMILES | MIC
O=[N+]([O-])c1ccc(C2=NOC(c3ccc(N4CCN(Cc5ccncc5)CC4)cc3)C2)o1 (stereo not given) | > 128 µg/mL
O=[N+]([O-])c1ccc(C2=NOC(c3ccc(N4CCN(Cc5ccc(F)nc5)CC4)cc3)C2)o1 (stereo not given) | > 128 µg/mL
COc1ccc(CN2CCN(c3ccc(C4CC(c5ccc([N+](=O)[O-])o5)=NO4)cc3)CC2)cn1 (stereo not given) | > 128 µg/mL

Each compound was assayed on Staphylococcus epidermidis (assay: Antibacterial activity against Staphylococcus epidermidis ATCC 35984 after 20 hrs by broth microdilution method). Conditions: RP62A.
Assay type: functional
How it was run: as §2

SMILES | MIC
CC1(C)S[C@@H]2[C@H](NC(=O)[C@H](N)c3ccc(O)cc3)C(=O)N2[C@H]1C(=O)O [AMOXICILLIN] | 128 µg/mL (≈ 350 µM)

Each compound was assayed on Staphylococcus aureus (assay: Antibacterial activity against Staphylococcus aureus BGW541 after 20 hrs by broth microdilution method). Conditions: BGW541, 20 h.
Assay type: functional
How it was run: as §2

SMILES | MIC
CC1(C)S[C@@H]2[C@H](NC(=O)[C@H](N)c3ccc(O)cc3)C(=O)N2[C@H]1C(=O)O [AMOXICILLIN] | 0.25 to 0.5 µg/mL (≈ 0.684 to 1.37 µM)

What follows are compounds tested on WI-38 (assay: Cytotoxicity against human WI38 cells assessed as reduction in cell viability after 96 hrs by MTT assay). Conditions: WI-38, 96 h.
Assay type: cell-based
How it was run: as §3, with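 “WI-38 lung fibroblasts” for “HeLa cells”, “15%” for “10%”, “fitting.” for “analysis.”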

SMILES | IC50
O=[N+]([O-])c1ccc(C2=NOC(c3ccc(-c4ccccn4)cc3)C2)o1 (stereo not given) | > 50 µM
O=[N+]([O-])c1ccc(C2=NOC(c3ccc(N4CCN(Cc5ccncc5)CC4)cc3)C2)o1 (stereo not given) | > 50 µM
COc1cccc2c1C(=O)c1c(O)c3c(c(O)c1C2=O)C[C@@](O)(C(=O)CO)C[C@@H]3O[C@H]1C[C@H](N)[C@H](O)[C@H](C)O1 [DOXORUBICIN] | 0.071 µM
O=[N+]([O-])c1ccc(C2=NOC(c3ccc(N4CCN(Cc5ccc(F)nc5)CC4)cc3)C2)o1 (stereo not given) | > 50 µM
O=[N+]([O-])c1ccc(C2=NOC(c3ccc(-c4ccncc4)cc3)C2)o1 (stereo not given) | > 50 µM
COc1ccc(CN2CCN(c3ccc(C4CC(c5ccc([N+](=O)[O-])o5)=NO4)cc3)CC2)cn1 (stereo not given) | > 50 µM

What follows are compounds tested on Staphylococcus aureus (assay: Antibacterial activity against Staphylococcus aureus A1988 after 20 hrs by broth microdilution method). Conditions: A1988, 20 h.
Assay type: functional
How it was run: as §2

SMILES | MIC
CC1(C)S[C@@H]2[C@H](NC(=O)[C@H](N)c3ccc(O)cc3)C(=O)N2[C@H]1C(=O)O [AMOXICILLIN] | > 128 µg/mL

These compounds were tested on Staphylococcus aureus (assay: Antibacterial activity against methicillin-sensitive Staphylococcus aureus ATCC 9144 after 20 hrs by broth micro dilution method). Conditions: ATCC 9144, 20 h.
Assay type: functional
How it was run: as §2

SMILES | MIC
CC1(C)S[C@@H]2[C@H](NC(=O)[C@H](N)c3ccc(O)cc3)C(=O)N2[C@H]1C(=O)O [AMOXICILLIN] | 0.1 to 2 µg/mL (≈ 0.274 to 5.47 µM)
O=[N+]([O-])c1ccc(C2=NOC(c3ccc(-c4ccccn4)cc3)C2)o1 (stereo not given) | > 128 µg/mL
O=[N+]([O-])c1ccc(C2=NOC(c3ccc(N4CCN(Cc5ccncc5)CC4)cc3)C2)o1 (stereo not given) | 16 µg/mL (≈ 36.9 µM)
O=[N+]([O-])c1ccc(C2=NOC(c3ccc(N4CCN(Cc5ccc(F)nc5)CC4)cc3)C2)o1 (stereo not given) | 32 µg/mL (≈ 70.9 µM)
O=[N+]([O-])c1ccc(C2=NOC(c3ccc(-c4ccncc4)cc3)C2)o1 (stereo not given) | 64 µg/mL (≈ 191 µM)
COc1ccc(CN2CCN(c3ccc(C4CC(c5ccc([N+](=O)[O-])o5)=NO4)cc3)CC2)cn1 (stereo not given) | 32 µg/mL (≈ 69 µM)

Reference: ChEMBL document CHEMBL4052664, “Novel pyridyl nitrofuranyl isoxazolines show antibacterial activity against multiple drug resistant Staphylococcus species” (Bioorg Med Chem, 2017)
